# In ChEMBL document CHEMBL1124186, “Synthesis and evaluation of tylosin-related macrolides modified at the aldehyde function: a new series of orally effective antibiotics” (1988):
# Legend:
# Bacteroides fragilis [1] = experiment: In vitro antimicrobial activity against anaerobic bacteria bacteroides fragilis 1936B,; assay type: functional
# Chlamydia trachomatis = experiment: In vitro antimicrobial activity against chlamydia trachomatis.; assay type: functional
# Streptococcus pyogenes [2] = experiment: Activity against Streptococcus pyogenes C203 when administered sc; assay type: functional
# In short: (§1)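 Mouse protection test: infected mice were dosed twice, at 1 and 5 h postinfection, either subcutaneously or orally. […] The result is expressed as ED50 in mg/kg × 2.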
# Staphylococcus aureus [3] = experiment: In vitro antimicrobial activity against aerobic bacteria Staphylococcus aureus V41; assay type: functional
# Staphylococcus aureus [4] = experiment: In vivo effective dose against experimental infections in mice Staphylococcus aureus X1 when administered sc; assay type: functional
# Anaerococcus prevotii = experiment: In vitro antimicrobial activity against anaerobic bacteria peptococcus prevoti 1281; assay type: functional
# Staphylococcus aureus [5] = experiment: In vivo effective dose against experimental infections in mice Staphylococcus aureus X1 when administered orally; assay type: functional; settings: po
# [6] = test system: Peptoniphilus asaccharolyticus; experiment: In vitro antimicrobial activity against anaerobic bacteria peptococcus asaccharolyticus 1302; assay type: functional
# Staphylococcus aureus [7] = experiment: In vitro antimicrobial activity against Staphylococcus aureus X1; assay type: functional
# Streptococcus pyogenes [8] = experiment: In vivo pyogenes C203 when administered sc; assay type: functional
# Streptococcus sanguinis = experiment: In vitro antimicrobial activity against aerobic bacteria Streptococcus sanguis MX132; assay type: functional
# Fusobacterium = experiment: In vitro antimicrobial activity against anaerobic bacteria fusobacterium symbiosum 1470; assay type: functional
# Bacteroides fragilis [9] = experiment: In vitro antimicrobial activity against anaerobic bacteria bacteroides fragilis 111; assay type: functional
# Streptococcus [10] = experiment: In vitro antimicrobial activity against aerobic bacteria Streptococcus C 24
# Clostridium perfringens = experiment: In vitro antimicrobial activity against anaerobic bacteria clostridium perfringens 81,; assay type: functional
# [11] = test system: Prevotella melaninogenica; experiment: In vitro antimicrobial activity against anaerobic bacteria bacteroides melaninogenicus 1856,; assay type: functional
# Haemophilus influenzae [12] = experiment: In vitro antimicrobial activity against Haemophilus influenzae.; assay type: functional
# Bacteroides fragilis [13] = experiment: In vitro antimicrobial activity against anaerobic bacteria bacteroides fragilis 1877; assay type: functional
# Clostridioides difficile = experiment: In vitro antimicrobial activity against anaerobic bacteria Clostridium difficile 2994; assay type: functional
# [14] = In vitro antimicrobial activity against anaerobic bacteria peptostreptococcus intermedius 1264; assay type: functional
# Enterococcus faecium = experiment: In vitro antimicrobial activity against Streptococcus faecium X66; assay type: functional, streptococcus fae-cium
# Staphylococcus aureus [15] = experiment: In vitro antimicrobial activity against aerobic bacteria Staphylococcus aureus X400; assay type: functional
# Staphylococcus aureus [16] = experiment: In vitro antimicrobial activity against aerobic bacteria Staphylococcus aureus V135; assay type: functional
# Streptococcus pneumoniae [17] = experiment: In vitro antimicrobial activity against Streptococcus pneumoniae; assay type: functional
# Streptococcus pyogenes [18] = experiment: Activity against Streptococcus pyogenes C203 when administered orally; assay type: functional; settings: po; in short: as §1
# Streptococcus [19] = experiment: In vitro antimicrobial activity against aerobic bacteria Streptococcus D 2041
# Eikenella corrodens = experiment: In vitro antimicrobial activity against anaerobic bacteria bacteroides corrodens 1874; assay type: functional
# Streptococcus [20] = experiment: In vitro antimicrobial activity against aerobic bacteria Streptococcus D 9960
# Streptococcus [21] = experiment: In vitro antimicrobial activity against aerobic bacteria Streptococcus D 8043
# Haemophilus influenzae [22] = experiment: In vitro antimicrobial activity against aerobic bacteria Haemophilus influenzae 465; assay type: functional
# Clostridium septicum = experiment: In vitro antimicrobial activity against anaerobic bacteria clostridium septicum 1128; assay type: functional
# Streptococcus pyogenes [23] = experiment: In vivo activity against experimental infections in rodent caused by Streptococcus pyogenes C203 when administered orally; assay type: functional; settings: po
# Streptococcus pyogenes [24] = experiment: In vitro antimicrobial activity against Streptococcus pyogenes C203; assay type: functional
# Haemophilus influenzae [25] = experiment: In vitro antimicrobial activity against aerobic bacteria Haemophilus influenzae MX366,; assay type: functional
# Streptococcus pneumoniae [26] = experiment: In vivo effective dose against experimental infections in mice Streptococcus pneumoniae park when administered orally; assay type: functional; settings: po
# Haemophilus influenzae [27] = experiment: In vitro antimicrobial activity against aerobic bacteria Haemophilus influenzae 76; assay type: functional
# [28] = test system: Prevotella melaninogenica; experiment: In vitro antimicrobial activity against anaerobic bacteria bacteroides melaninogenicus 2736; assay type: functional
# [29] = test system: Haemophilus parainfluenzae; experiment: In vitro antimicrobial activity against aerobic bacteria Haemophilus parainfluenzae 9796; assay type: functional
# Streptococcus [30] = experiment: In vitro antimicrobial activity against aerobic bacteria Streptococcus B 8
# Streptococcus viridans = experiment: In vitro antimicrobial activity against aerobic bacteria Streptococcus viridans 9943; assay type: functional
# Streptococcus pneumoniae [31] = experiment: In vivo effective dose against experimental infections in mice Streptococcus pneumoniae park when administered sc; assay type: functional
# Streptococcus [32] = experiment: In vitro antimicrobial activity against aerobic bacteria Streptococcus B 5; assay type: functional
# [33] = test system: Fusobacterium necrophorum; experiment: In vitro antimicrobial activity against anaerobic bacteria usobacterium necrophorum 6054A; assay type: functional
# [34] = test system: Staphylococcus epidermidis; experiment: In vitro antimicrobial activity against aerobic bacteria Streptococcus epi 222; assay type: functional
# Streptococcus [35] = experiment: In vitro antimicrobial activity against aerobic bacteria Streptococcus G Kruder
# [36] = test system: Staphylococcus epidermidis; experiment: In vitro antimicrobial activity against Staphylococcus epidermidis EPI1; assay type: functional
# [37] = test system: Peptostreptococcus anaerobius; experiment: In vitro antimicrobial activity against anaerobic bacteria peptostreptococcus anaerobius 1428,; assay type: functional
# [38] = test system: Staphylococcus epidermidis; experiment: In vitro antimicrobial activity against aerobic bacteria Streptococcus epi 270; assay type: functional
# [39] = test system: Bacteroides thetaiotaomicron; experiment: In vitro antimicrobial activity against anaerobic bacteria bacteroides thetaiotaomicron 1438; assay type: functional
# Collinsella aerofaciens = experiment: In vitro antimicrobial activity against anaerobic bacteria eubacterium aerofaciens 1235; assay type: functional
# Cutibacterium acnes = experiment: In vitro antimicrobial activity against anaerobic bacteria propionibacterium acnes 79; assay type: functional
# Staphylococcus aureus [40] = experiment: In vitro antimicrobial activity against aerobic bacteria Staphylococcus aureus 513E; assay type: functional
# Streptococcus pneumoniae [41] = experiment: In vitro antimicrobial activity against aerobic bacteria Streptococcus pneumoniae B1-438; assay type: functional, streptococcus pneum
# Staphylococcus aureus [42] = experiment: In vitro antimicrobial activity against aerobic bacteria Staphylococcus aureus V140,; assay type: functional
# Phocaeicola vulgatus = experiment: In vitro antimicrobial activity against anaerobic bacteria bacteroides vulgatus 1211; assay type: functional
smiles,measurement,setting,value
CC[C@H]1OC(=O)C[C@@H](O)[C@H](C)[C@@H](O[C@@H]2O[C@H](C)[C@@H](O)[C@H](N(C)C)[C@H]2O)[C@@H](CC=O)C[C@@H](C)C(=O)/C=C/C(C)=C/[C@@H]1CO[C@@H]1O[C@H](C)[C@@H](O)[C@@H](OC)[C@H]1OC,MIC,Bacteroides fragilis [1],8 µg/mL
same,MIC,Chlamydia trachomatis,0.5 µg/mL
same,ED50,Streptococcus pyogenes [2],0.25 mg/kg
same,MIC,Staphylococcus aureus [3],1 µg/mL
same,ED50,Staphylococcus aureus [4],3.9 mg/kg
same,MIC,Anaerococcus prevotii,4 µg/mL
same,ED50,Staphylococcus aureus [5],> 100 mg/kg
same,MIC,[6],8 µg/mL
same,MIC,Staphylococcus aureus [7],0.5 µg/mL
same,ED50,Streptococcus pyogenes [8],1.4 mg/kg
same,MIC,Streptococcus sanguinis,0.5 µg/mL
same,MIC,Fusobacterium,2 µg/mL
same,MIC,Bacteroides fragilis [9],8 µg/mL
same,MIC,Streptococcus [10],0.5 µg/mL
same,MIC,Clostridium perfringens,0.25 µg/mL
same,MIC,[11],8 µg/mL
same,MIC,Haemophilus influenzae [12],4 µg/mL
same,MIC,Bacteroides fragilis [13],8 µg/mL
same,MIC,Clostridioides difficile,0.25 µg/mL
same,MIC,[14],16 µg/mL
same,MIC,Enterococcus faecium,4 µg/mL
same,MIC,Staphylococcus aureus [15],1 µg/mL
same,MIC,Staphylococcus aureus [16],1 µg/mL
same,MIC,Streptococcus pneumoniae [17],0.25 µg/mL
same,ED50,Streptococcus pyogenes [18],0.8 mg/kg
same,MIC,Streptococcus [19],0.5 µg/mL
same,MIC,Eikenella corrodens,8 µg/mL
same,MIC,Streptococcus [20],1 µg/mL
same,MIC,Streptococcus [21],0.5 µg/mL
same,MIC,Haemophilus influenzae [22],16 µg/mL
same,MIC,Clostridium septicum,2 µg/mL
same,ED50,Streptococcus pyogenes [23],84 mg/kg
same,MIC,Streptococcus pyogenes [24],0.25 µg/mL
same,MIC,Haemophilus influenzae [25],32 µg/mL
same,ED50,Streptococcus pneumoniae [26],> 100 mg/kg
same,MIC,Haemophilus influenzae [27],8 µg/mL
same,MIC,[28],16 µg/mL
same,MIC,[29],8 µg/mL
same,MIC,Streptococcus [30],0.5 µg/mL
same,MIC,Streptococcus viridans,> 128 µg/mL
same,ED50,Streptococcus pneumoniae [31],> 10 mg/kg
same,MIC,Streptococcus [32],0.5 µg/mL
same,MIC,[33],1 µg/mL
same,MIC,[34],0.25 µg/mL
same,MIC,Streptococcus [35],0.25 µg/mL
same,MIC,[36],0.5 µg/mL
same,MIC,[37],4 µg/mL
same,MIC,[38],> 128 µg/mL
same,MIC,[39],2 µg/mL
same,MIC,Collinsella aerofaciens,0.12 µg/mL
same,MIC,Cutibacterium acnes,2 µg/mL
same,MIC,Staphylococcus aureus [40],1 µg/mL
same,MIC,Streptococcus pneumoniae [41],> 128 µg/mL
same,MIC,Staphylococcus aureus [42],1 µg/mL
same,MIC,Phocaeicola vulgatus,8 µg/mL
